From ChEMBL document CHEMBL1125251, “4'-Hydroxy-3-methoxyflavones with potent antipicornavirus activity” (J Med Chem, 1991)
≈ marks a conversion by molar mass, not a printed value. Calls of active or inactive are those of the source. The rule behind the calls is not given here.

Key:
Enterovirus C [1] = experiment: The ratio of the poliovirus viral titer of the virus control (reduction factor) to the viral titer in the presence of the maximal non-toxic dose (RF MNTD); type: functional
How it was run: (§1)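 Poliovirus type 1 Brunhilde 1A/S3 in Vero monolayers. Serial 10-fold virus dilutions adsorbed 1 h at 37 °C, then serial 2-fold compound dilutions were added. Incubated at 37 °C and scored for CPE by light microscopy, with a 3-day readout. Titer reduction is control/treated TCD50/mL. ED99 is the minimum concentration inhibiting 99% of virus. Virus, cell and compound controls were included.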

Enterovirus C [2] = experiment: Minimum drug concentration at which 99% of the polio virus is inhibited; type: functional; how it was run: as §1
Enterovirus C [3] = experiment: Maximal non-toxic dose (MNTD) that shows antiviral activity.; type: functional
How it was run: (§2)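 End-point titration. Poliovirus type 1 Brunhilde was run in Vero cells at 37 °C with a 3-day read. Rhinovirus 15 was run in human skin fibroblasts at 33 °C with a 7-day read. Monolayers got serial 10-fold virus dilutions and adsorbed 1 h at 37 °C, then serial 2-fold compound dilutions (DMSO stock in maintenance medium). CPE was read by light microscopy. RF = control titer (TCD50/mL) / titer at maximal nontoxic dose.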

[4] = Cytotoxic dose at which 50% growth of normal cells is inhibited; type: cell-based; details: chlorocebus sabaeus, Vero cells; read-out: CyD50
How it was run: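 Cell-growth cytotoxicity in Vero cells or human skin fibroblasts. Serial 2-fold dilutions in M-199 with 6% newborn calf serum were added in quadruplicate to 10⁶ cells and held 6 days at 37 °C. Cells were trypsinized, counted and reseeded with compound, repeated five times. Generation time was calculated per concentration. CyD50 = lowest concentration at least doubling generation time versus untreated cells.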

Human rhinovirus sp. [5] = experiment: Minimum drug concentration at which 99% of the rhino virus is inhibited; NA= not active; type: functional, organism-based
How it was run: (§3)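 End-point titration with rhinovirus type 15 on human skin fibroblast monolayers. Cells were infected with serial 10-fold virus dilutions and allowed 1 h adsorption at 37 °C. Serial 2-fold compound dilutions were then added and plates incubated at 33 °C. CPE was read daily by light microscopy for at least 1 week, titres as TCD50/mL. ED99 = minimum concentration inhibiting 99% of virus.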

[6] = Therapeutic Index measured as the ratio of CyD50(polio) / ED99(polio) values; type: organism-based; details: enterovirus c; read-out: Therapeutic index 99
How it was run: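 TI99 = CyD50/ED99 for poliovirus. ED99 came from end-point titration in Vero cells at 37 °C over 3 days. CyD50 came from Vero cell growth: 10⁶ cells were given serial 2-fold compound dilutions in quadruplicate for 6 days at 37 °C, then trypsinized, counted and reseeded, repeated five times. Generation time was calculated per concentration.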

Human rhinovirus sp. [7] = experiment: Cytotoxic dose at which 50% growth of normal cells is inhibited against rhino virus infection.; type: functional
How it was run: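 Human skin fibroblasts, 10⁶ cells per flask, given serial 2-fold dilutions in quadruplicate in M-199 with 6% newborn calf serum and held 6 days at 37 °C. Cells were trypsinized, counted in a chamber and reseeded with compound over five repeat cycles. CyD50 = lowest concentration at least doubling cell generation time relative to untreated control.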

Enterovirus C [8] = experiment: Minimal dose which produces titer reduction at 10 ug/mL (mD RF10e3); type: functional
Human rhinovirus sp. [9] = experiment: Minimum drug concentration at which 99% of the rhino virus is inhibited.; type: functional; how it was run: as §3
[10] = Therapeutic Index measured as the ratio of CyD50 (rhino) / ED99 (rhino) values.; details: read-out: Therapeutic index 99
How it was run: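 TI99 = CyD50/ED99 for rhinovirus 15. ED99 came from end-point titration in human skin fibroblasts at 33 °C over 7 days. CyD50 came from fibroblast growth: 10⁶ cells were given serial 2-fold compound dilutions in quadruplicate for 6 days at 37 °C, then counted and reseeded, repeated five times. Generation time was calculated per concentration.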

Enterovirus C [11] = experiment: Minimum drug concentration at which 99% of the polio virus is inhibited; NA= not active; type: functional, organism-based; how it was run: as §1
Rattus norvegicus [12] = species: Rattus norvegicus; experiment: Mutagenicity evaluated by calculating number of revertants using Salmonella Typhimurium strain TA 100 (0.25 mg/plate) without S9 mix from rat liver according to the plate incorporation assay.; type: functional
How it was run: (§4)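 Ames plate incorporation assay with Salmonella typhimurium TA98 or TA100, without S9, at 0.25 mg/plate. Revertants per plate were counted on duplicate plates per dose. Quercetin was the standard mutagen.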

Rattus norvegicus [13] = species: Rattus norvegicus; experiment: Mutagenicity evaluated by calculating number of revertants using Salmonella Typhimurium strain TA 98 (0.25 mg/plate) without S9 mix from rat liver; type: functional; how it was run: as §4
Enterovirus C [14] = experiment: Minimum drug concentration at which 99% of the polio virus is inhibited; NA= Not active; type: functional, organism-based; how it was run: as §1
Human rhinovirus sp. [15] = experiment: Antirhinovirus activity against rhinovirus serotype 15 which were grown on Ohio HeLa cells; type: functional
Human rhinovirus sp. [16] = experiment: Antirhinovirus activity against rhinovirus serotype 2 which were grown on Ohio HeLa cells; type: functional
Human rhinovirus sp. [17] = experiment: Antirhinovirus activity against rhinovirus serotype 29 which were grown on Ohio HeLa cells; type: functional
Human rhinovirus sp. [18] = experiment: Antirhinovirus activity against rhinovirus serotype 39 which were grown on Ohio HeLa cells; type: functional
Human rhinovirus sp. [19] = experiment: Antirhinovirus activity against rhinovirus serotype 41 which were grown on Ohio HeLa cells; type: functional
Human rhinovirus sp. [20] = experiment: Antirhinovirus activity against rhinovirus serotype 63 which were grown on Ohio HeLa cells; type: functional
Human rhinovirus sp. [21] = experiment: Antirhinovirus activity against rhinovirus serotype 70 which were grown on Ohio HeLa cells; type: functional
Human rhinovirus sp. [22] = experiment: Antirhinovirus activity against rhinovirus serotype 85 which were grown on Ohio HeLa cells; type: functional
Human rhinovirus sp. [23] = experiment: Antirhinovirus activity against rhinovirus serotype 89 which were grown on Ohio HeLa cells; type: functional
Human rhinovirus sp. [24] = experiment: Antirhinovirus activity against rhinovirus serotype 9 which were grown on Ohio HeLa cells; type: functional
Human rhinovirus sp. [25] = experiment: Antirhinovirus activity against rhinovirus serotype 14 which were grown on Ohio HeLa cells; type: functional
Human rhinovirus sp. [26] = experiment: Antirhinovirus activity against rhinovirus serotype 59 which were grown on Ohio HeLa cells; type: functional
Enterovirus C [27] = experiment: The ratio of the viral titer of the virus control (reduction factor) to the viral titer in the presence of the maximal non-toxic dose (RF MNTD) of the compound; type: functional; how it was run: as §2

Compound	Reduction factor (Enterovirus C [1])	ED99 (Enterovirus C [2])	Max non-toxic dose (Enterovirus C [3])	CC50 [4]	selectivity ratio [6]	CyD50 (Human rhinovirus sp. [7])	Minimal dose (Enterovirus C [8])	ED99 (Human rhinovirus sp. [9])	selectivity ratio [10]	also measured
CCOc1c(-c2ccc(O)cc2)oc2cc(C)ccc2c1=O	1	>25 µg/mL	25 µg/mL	25 µg/mL (≈ 84.4 µM)	< 1	25 µg/mL	–	–	–	ED99 (Human rhinovirus sp. [5]): inactive
COc1cc(O)c2c(=O)c(OC)c(-c3ccc(O)cc3)oc2c1OC	1000000	0.25 µg/mL	25 µg/mL	> 100 µg/mL	400	>100 µg/mL	0.3 µg/mL	0.5 µg/mL	> 200	–
COc1c(-c2ccc(O)cc2)oc2cc(Cl)ccc2c1=O	10000	7 µg/mL	100 µg/mL	100 µg/mL (≈ 330 µM)	14.3	100 µg/mL	20 µg/mL	25 µg/mL	4	–
COc1cc(O)c2c(=O)c(OC)c(-c3ccc(O)c(O)c3)oc2c1OC	100000	0.2 µg/mL	10 µg/mL	> 5 µg/mL	25	20 µg/mL	0.5 µg/mL	2 µg/mL	10	–
COc1c(-c2ccc(Cl)cc2)oc2ccc(Cl)cc2c1=O	1	–	25 µg/mL	20 µg/mL (≈ 62.3 µM)	–	–	–	–	–	ED99 (Enterovirus C [11]): inactive
O=c1c(O)c(-c2ccc(O)c(O)c2)oc2cc(O)cc(O)c12 [QUERCETIN]	–	–	–	–	–	–	–	–	–	Revertants/plate (Rattus norvegicus [12]): 589; Revertants/plate (Rattus norvegicus [13]): 1100
COc1cc2oc(-c3ccc(O)cc3)c(OC)c(=O)c2c(O)c1OC [PENDULETIN]	1000000	0.2 µg/mL	100 µg/mL	100 µg/mL (≈ 290 µM)	500	10 µg/mL	0.1 µg/mL	10 µg/mL	1	–
COc1c(-c2ccc(O)cc2)oc2cc(O)ccc2c1=O	–	1 µg/mL	5 µg/mL	15 µg/mL (≈ 52.8 µM)	15	25 µg/mL	4 µg/mL	25 µg/mL	1	–
COc1c(-c2ccc(O)cc2)oc2ccc([N+](=O)[O-])cc2c1=O	–	–	50 µg/mL	> 0.1 µg/mL	–	–	–	–	–	ED99 (Enterovirus C [14]): inactive
COc1cc(OC)c2c(=O)c(OC)c(-c3ccc(O)cc3)oc2c1	100000	10 µg/mL	100 µg/mL	100 µg/mL (≈ 305 µM)	10	100 µg/mL	5 µg/mL	20 µg/mL	5	–
COc1c(-c2ccc(O)cc2)oc2cc(O)cc(C)c2c1=O	100000	0.1 µg/mL	10 µg/mL	15 µg/mL (≈ 50.3 µM)	150	15 µg/mL	0.05 µg/mL	1 µg/mL	15	–
COc1ccc(-c2oc3cc(Cl)ccc3c(=O)c2OC)cc1	1	–	100 µg/mL	> 200 µg/mL	–	–	–	–	–	ED99 (Enterovirus C [11]): inactive
COc1c(-c2ccc(O)cc2)oc2cccc(O)c2c1=O	10000	0.5 µg/mL	5 µg/mL	25 µg/mL (≈ 87.9 µM)	50	5 µg/mL	1.5 µg/mL	1 µg/mL	5	–
COc1ccc(-c2oc3c(OC)cccc3c(=O)c2OC)cc1	1	–	100 µg/mL	> 200 µg/mL	–	–	–	–	–	ED99 (Enterovirus C [14]): inactive
COc1cc(-c2oc3cc(O)c(OC)c(O)c3c(=O)c2OC)ccc1O	10000	–	10 µg/mL	1 µg/mL (≈ 2.78 µM)	–	–	1 µg/mL	–	–	ED99 (Enterovirus C [14]): inactive
COc1cc(O)c2c(=O)c(OC)c(-c3ccc(O)cc3)oc2c1 [KUMATAKENIN]	1000000	0.3 µg/mL	100 µg/mL	100 µg/mL (≈ 318 µM)	333	100 µg/mL	0.3 µg/mL	2.5 µg/mL	40	–
COc1ccc(-c2oc3ccc(Cl)cc3c(=O)c2OC)cc1	1	–	25 µg/mL	20 µg/mL (≈ 63.1 µM)	–	–	–	–	–	ED99 (Enterovirus C [11]): inactive
N=C(N)N [GUANIDINE]	–	–	–	–	–	–	–	–	–	MIC50 (Human rhinovirus sp. [15]): 438 µg/mL (≈ 7410 µM); MIC50 (Human rhinovirus sp. [16]): > 64 µg/mL; MIC50 (Human rhinovirus sp. [17]): > 64 µg/mL; MIC50 (Human rhinovirus sp. [18]): 109 µg/mL (≈ 1850 µM); MIC50 (Human rhinovirus sp. [19]): 1000 µg/mL (≈ 16900 µM); MIC50 (Human rhinovirus sp. [20]): 500 µg/mL (≈ 8460 µM); MIC50 (Human rhinovirus sp. [21]): 6 µg/mL (≈ 102 µM); MIC50 (Human rhinovirus sp. [22]): 750 µg/mL (≈ 12700 µM); MIC50 (Human rhinovirus sp. [23]): 1000 µg/mL (≈ 16900 µM); MIC50 (Human rhinovirus sp. [24]): 375 µg/mL (≈ 6350 µM); MIC50 (Human rhinovirus sp. [25]): 7 µg/mL (≈ 118 µM); MIC50 (Human rhinovirus sp. [26]): 350 µg/mL (≈ 5920 µM)
COc1c(-c2ccc(Cl)cc2)oc2cc(Cl)ccc2c1=O	1	–	25 µg/mL	20 µg/mL (≈ 62.3 µM)	–	–	–	–	–	ED99 (Enterovirus C [11]): inactive
COc1c(-c2ccc(O)cc2)oc2ccc(N)cc2c1=O	–	5 µg/mL	10 µg/mL	10 µg/mL (≈ 35.3 µM)	2	–	10 µg/mL	–	–	Reduction factor (Enterovirus C [27]): 10000
COc1cc(C)c2c(=O)c(OC)c(-c3ccc(O)cc3)oc2c1	100000	1 µg/mL	25 µg/mL	50 µg/mL (≈ 160 µM)	50	50 µg/mL	0.5 µg/mL	25 µg/mL	2	MIC50 (Human rhinovirus sp. [15]): 0.4 µg/mL (≈ 1.28 µM); MIC50 (Human rhinovirus sp. [16]): 2.4 µg/mL (≈ 7.68 µM); MIC50 (Human rhinovirus sp. [17]): 0.175 µg/mL (≈ 0.56 µM); MIC50 (Human rhinovirus sp. [18]): 12 µg/mL (≈ 38.4 µM); MIC50 (Human rhinovirus sp. [19]): 0.375 µg/mL (≈ 1.2 µM); MIC50 (Human rhinovirus sp. [21]): 5 µg/mL (≈ 16 µM); MIC50 (Human rhinovirus sp. [23]): 0.2 µg/mL (≈ 0.64 µM); MIC50 (Human rhinovirus sp. [24]): 0.2 µg/mL (≈ 0.64 µM); MIC50 (Human rhinovirus sp. [25]): 10.8 µg/mL (≈ 34.6 µM); MIC50 (Human rhinovirus sp. [26]): 3 µg/mL (≈ 9.61 µM)
COc1c(-c2ccc(O)cc2)oc2ccc(O)cc2c1=O	–	2 µg/mL	10 µg/mL	3 µg/mL (≈ 10.6 µM)	1.5	15 µg/mL	5 µg/mL	10 µg/mL	1.5	–
Cc1ccc2c(=O)c(OC(C)C)c(-c3ccc(O)cc3)oc2c1	–	–	–	2 µg/mL (≈ 6.44 µM)	–	2 µg/mL	–	–	–	ED99 (Human rhinovirus sp. [5]): inactive
